Experimental data pooled from the literature.
Compare with care: the assays were run in different laboratories.
Sample: plasma

Structure (SMILES) | host | route | dose | setting | quantity | result
c1cc([C@H]2CC[C@]3(CC2)OO[C@]2(O3)C3CC4CC(C3)CC2C4)ccc1OCCN1CCOCC1 | human | oral | 200 mg | patients | AUC(0-inf) | 3180 ng·h/mL
Cc1ncc2n1-c1ccc(Cl)cc1C(c1ccccc1F)=NC2 | male human | oral | 7.5 mg | – | AUC | 117 ng·h/mL
CC(C)[C@H](N)C(=O)NCCCS(=O)(=O)O | human | oral | 256.5 mg | multiple doses, twice daily, fasted | AUC(0-t) | 11200 ng·h/mL
CN(C)CCc1c[nH]c2ccccc12 | human | intravenous | 9 mg | healthy volunteers, infusion | AUC(0-inf) | 5.87 ng·h/mL
OCc1ncc2n1-c1ccc(Cl)cc1C(c1ccccc1F)=NC2 | human | oral | 2 mg | – | AUC(0-inf) | 9.63 ng·h/mL
C=CCNc1c(O)cc2c(O)c1C[C@@H](C)C[C@H](OC)[C@H](O)[C@@H](C)/C=C(\C)[C@H](OC(N)=O)[C@@H](OC)/C=C\C=C(/C)C(=O)N2 | human | intravenous | 400 mg/m² | patients, infusion | AUC(0-inf) | 11700 ng·h/mL
N=C(N)NCCC[C@@H](NC(=O)[C@@H](N)Cc1ccccc1)C(=O)N[C@@H](Cc1ccccc1)C(=O)N[C@@H](CCCCN)C(N)=O | human | subcutaneous | 25 mg | patients | AUC(0-t) | 4620 ng·h/mL
CC(=C/C=C/C(C)=C/C(=O)O)/C=C1\CCCc2ccccc21 | human | oral | 20 mg | single dose, fasted, healthy volunteers | AUC(0-inf) | 827 ng·h/mL
C=C(C)[C@@H]1CC[C@]2(NCCN3CCS(=O)(=O)CC3)CC[C@]3(C)[C@H](CC[C@@H]4[C@@]5(C)CC=C(C6=CC[C@@](COc7ncccc7C#N)(C(=O)O)CC6)C(C)(C)[C@@H]5CC[C@]43C)[C@@H]12 | human | oral | 100 mg | fasted, tablet | AUC(0-inf) | 28000 ng·h/mL
COc1ccc(C[C@@H]2NC(=O)[C@H]([C@@H](C)O)NC(=O)[C@@H]3[C@@H]4CCN3C(=O)[C@@H]3Cc5cn(c6ccc(F)cc56)CCCCCCN(Cc5ccc(cc5)CCNC(=O)[C@]5(C)CCCN5C2=O)C(=O)CCC(=O)N[C@@H](C)C(=O)N[C@H](CNC(=O)CCCCC[N+](C)(C)C)C(=O)N[C@@H](Cc2cccc(c2)CNC(=O)CO4)C(=O)N3)cc1 | human | oral | 200 mg | single dose | AUC(0-t) | 0.481 µM·h
